ChEMBL document CHEMBL3352355, “Synthesis of novel polysubstituted (2SR,4RS)-2-heteroaryltetrahydro-1,4-epoxy-1-benzazepines and cis-2-heteroaryl-4-hydroxytetrahydro-1H-1-benzazepines as antiparasitic agents” (Eur J Med Chem, 2014)

Assays:
[1] = Cytotoxicity against human THP1 cells; assay type: cell-based; settings: THP-1 cells
How it was run: (§1)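 Vero monolayers or THP-1 cells (made adherent with 10 ng/mL PMA), in RPMI 1640 with 10% hiFCS, were exposed to compound (0.3–300 µg/mL) for 72 h at 37 °C, 5% CO2. Viability was measured by MTT, with formazan dissolved in DMSO and read at 580 nm. % cytotoxicity was calculated against untreated cells; CC50 came from sigmoidal regression, given as mean ± SD.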

Trypanosoma cruzi [2] = assay: Antiparasitic activity against amastigote stage of Trypanosoma cruzi infected in Vero cells assessed as parasite growth inhibition after 24 hrs by hemocytometery; assay type: functional, organism-based; settings: Trypanosoma cruzi, Vero, 24 h; read-out: IC50
How it was run: (§2)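 Host cells were Vero for T. cruzi (infected with tissue-derived trypomastigotes) and THP-1 (PMA-transformed, 10 ng/mL) for L. (L.) infantum (infected with late-phase promastigotes), at 1:10 cell:parasite for 24 h. Serial dilutions were given as two doses, the second on day 3 with a medium change. Read-out was % infected cells on methanol-fixed, Giemsa-stained slides (300 cells). IC50 came from sigmoidal regression; experiments in duplicate, concentrations in triplicate.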

[3] = Cytotoxicity against African green monkey Vero cells; assay type: cell-based; settings: chlorocebus sabaeus; how it was run: as §1
[4] = Selectivity index, ratio of CC50 for human THP1 cells to IC50 for promastigote stage of Leishmania infantum; assay type: functional, THP-1
How it was run: (§3)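 Selectivity index was calculated as CC50 in Vero (T. cruzi) or THP-1 (L. infantum) cells divided by parasite IC50. Both values came from 72 h mammalian-cell MTT assays and the parasite assays; SI ≥ 3 was defined as parasite-selective.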

Trypanosoma cruzi [5] = assay: Antiparasitic activity against epimastigote stage of Trypanosoma cruzi infected in Vero cells assessed as parasite growth inhibition […] by hemocytometery; assay type: functional, organism-based
How it was run: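 Exponential-phase T. cruzi Sylvio X10 epimastigotes (LIT medium with hiFCS) or L. (L.) infantum MHOM/BR/74/PP75 promastigotes (RPMI 1640, hemin, HEPES, 10% hiFCS) were exposed to threefold serial dilutions (0.3–300 µg/mL) for 72 h at 28 °C. Viable parasites were counted by hemocytometer with 0.25% eosin yellow. IC50 came from sigmoidal regression, given as mean ± SD.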

Leishmania infantum [6] = assay: Antiparasitic activity against promastigote stage of Leishmania infantum assessed as parasite growth inhibition after 72 hrs by hemocytometery
[7] = Selectivity index, ratio of CC50 for African green monkey Vero cells to IC50 for epimastigote stage of Trypanosoma cruzi; assay type: functional; how it was run: as §3
Leishmania infantum [8] = assay: Antiparasitic activity against amastigote stage of Leishmania infantum infected in THP1 cells assessed as parasite growth inhibition after 24 hrs by hemocytometery; assay type: functional, organism-based, THP-1; settings: Leishmania infantum, THP-1, 24 h; read-out: IC50; how it was run: as §2
[9] = Selectivity index, ratio of CC50 for African green monkey Vero cells to IC50 for amastigote stage of Trypanosoma cruzi; assay type: functional; how it was run: as §3

Compound	CC50 [1]	IC50 (Trypanosoma cruzi [2])	CC50 [3]	Selectivity Index [4]	IC50 (Trypanosoma cruzi [5])	IC50 (Leishmania infantum [6])	Selectivity Index [7]	IC50 (Leishmania infantum [8])	Selectivity Index [9]
Cc1ccsc1[C@@H]1C[C@H](O)Cc2ccccc2N1 (relative stereo)	579 µM	> 128 µM	616 µM	3.7	143 µM	156 µM	4.3	> 128 µM	
Fc1ccc2c(c1)C[C@@H]1C[C@@H](c3ccco3)N2O1 (racemic)	> 1220 µM	70.1 µM	> 408 µM	>14.7	47.7 µM	83.2 µM	>8.6	> 136 µM	>5.8
O=[N+]([O-])c1ccc([C@@H]2C[C@H]3Cc4ccccc4N2O3)o1 (racemic)	234 µM	> 122 µM	51.4 µM	2.2	53 µM	107 µM	1	> 368 µM	
Cc1ccsc1[C@@H]1C[C@H]2Cc3cc(OC(F)(F)F)ccc3N1O2 (racemic)	> 1760 µM	202 µM	61.7 µM	>153.9	47.2 µM	11.4 µM	1.3	> 293 µM	0.3
Cn1cccc1[C@@H]1C[C@H]2Cc3cc(F)ccc3N1O2 (mixture of isomers)	2180 µM	> 387 µM	533 µM	6.9	414 µM	316 µM	1.3	> 387 µM	
FC(F)(F)Oc1ccc2c(c1)C[C@@H]1C[C@@H](c3cccs3)N2O1 (racemic)	> 306 µM	73.9 µM	> 306 µM	>1.2	143 µM	256 µM	>2.1	> 306 µM	>4.1
Cc1ccc([C@@H]2C[C@H]3Cc4cc(F)ccc4N2O3)s1 (racemic)	234 µM	> 364 µM	944 µM	2.5	30.9 µM	92 µM	30.6	> 121 µM	
Clc1ccc2c(c1)C[C@@H]1C[C@@H](c3cccs3)N2O1 (racemic)	> 361 µM	> 120 µM	> 361 µM	>17.5	25.4 µM	20.7 µM	>14.2	> 120 µM	
Cc1ccc([C@@H]2C[C@H]3Cc4cc(OC(F)(F)F)ccc4N2O3)o1 (racemic)	176 µM	212 µM	414 µM	16.3	89.2 µM	10.8 µM	4.6	> 308 µM	2
O[C@@H]1Cc2cc(OC(F)(F)F)ccc2N[C@H](c2ccoc2)C1 (relative stereo)	460 µM	> 106 µM	95.4 µM	10.7	602 µM	43.1 µM	0.2	> 106 µM	
O=[N+]([O-])c1ccc([C@@H]2C[C@H]3Cc4cc(F)ccc4N2O3)o1 (racemic)	539 µM	284 µM	422 µM	50.4	29.7 µM	10.7 µM	14.2	> 115 µM	1.5
Cc1ccsc1[C@@H]1C[C@H](O)Cc2cc(Cl)ccc2N1 (relative stereo)	181 µM	41.5 µM	200 µM	2.5	47.9 µM	72.9 µM	4.2	> 341 µM	4.8
O=[N+]([O-])c1ccc([C@@H]2C[C@H]3Cc4cc(OC(F)(F)F)ccc4N2O3)o1 (racemic)	404 µM	> 281 µM	214 µM	6.1	> 843 µM	66.6 µM		> 281 µM	
Cc1ccc([C@@H]2C[C@H]3Cc4cc(Cl)ccc4N2O3)o1 (racemic)	374 µM	312 µM	1160 µM	19.6	46.2 µM	19.1 µM	25.1	> 130 µM	3.7
Cc1ccc([C@@H]2C[C@H](O)Cc3cc(Cl)ccc3N2)s1 (relative stereo)	> 2050 µM	> 114 µM	154 µM	>31.8	14.6 µM	64.4 µM	10.5	> 341 µM	
Cc1ccc([C@@H]2C[C@H]3Cc4ccccc4N2O3)s1 (racemic)	497 µM	91.5 µM	878 µM	9.6	147 µM	52 µM	6	> 389 µM	9.6
Fc1ccc2c(c1)C[C@@H]1C[C@@H](c3ccoc3)N2O1 (racemic)	> 1220 µM	> 408 µM	> 1220 µM	11.9	151 µM	103 µM	>8.1	> 408 µM	
Cc1ccc([C@@H]2C[C@H]3Cc4cc(F)ccc4N2O3)o1 (racemic)	338 µM	> 386 µM	1080 µM	3.3	192 µM	102 µM	5.6	> 128 µM	
FC(F)(F)Oc1ccc2c(c1)C[C@@H]1C[C@@H](c3ccoc3)N2O1 (racemic)	> 1930 µM	> 107 µM	180 µM	>76.6	192 µM	25.2 µM	0.9	> 322 µM	
O[C@@H]1Cc2cc(F)ccc2N[C@H](c2cccs2)C1 (relative stereo)	190 µM	> 380 µM	218 µM	1.6	764 µM	120 µM	0.3	> 380 µM	
Cc1ccc([C@@H]2C[C@H]3Cc4cc(Cl)ccc4N2O3)s1 (racemic)	> 2060 µM	101 µM	1140 µM	>63.8	24.8 µM	32.3 µM	46.1	> 344 µM	11.3
Fc1ccc2c(c1)C[C@@H]1C[C@@H](c3ccc(Br)s3)N2O1 (racemic)	> 295 µM	54.6 µM	> 295 µM	>40.6	34.7 µM	7.3 µM	>8.5	> 295 µM	>5.4
c1coc([C@@H]2C[C@H]3Cc4ccccc4N2O3)c1 (racemic)	663 µM	> 440 µM	1560 µM	14.7	229 µM	45.3 µM	6.8	> 440 µM	
Cc1ccc([C@@H]2C[C@H]3Cc4cc(OC(F)(F)F)ccc4N2O3)s1 (racemic)	282 µM	> 293 µM	170 µM	26.8	43.9 µM	10.5 µM	3.9	> 293 µM	
Clc1ccc2c(c1)C[C@@H]1C[C@@H](c3ccco3)N2O1 (racemic)	> 1150 µM		353 µM	>24.3	53.1 µM	47.3 µM	6.7	> 128 µM	
CC1CS(=O)(=O)CCN1/N=C/c1ccc([N+](=O)[O-])o1 (stereo unspecified) [NIFURTIMOX]		1.6 µM	67.5 µM		4 µM		17		43
O[C@@H]1Cc2cc(Cl)ccc2N[C@H](c2cccs2)C1 (relative stereo)	115 µM	> 119 µM	164 µM	2.3	95.1 µM	49.5 µM	1.7	> 119 µM	
